Laboratory results from ChEMBL document CHEMBL1132963, “Structure-based design of potent, amidine-derived inhibitors of factor Xa: evaluation of selectivity, anticoagulant activity, and antithrombotic activity” (2000).
Each block holds one compound with its values, some of them ahead of it.

Assays:
[1] = target: Coagulation factor X (Homo sapiens) (UniProt P00742); assay: Apparent association constant against human Coagulation factor X.
Procedure, shortened: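 Human fXa at 3.2 nM final in Tris/NaCl buffer pH 7.4 with HSA; inhibitor added from MeOH in triplicate at four to eight concentrations, then chromogenic substrate (0.3 mM stock) to start hydrolysis, read at 405 nm. Free and bound enzyme taken from on-plate standard curves; apparent Kass = [Eb]/[Ef][Io − Ib] from concentrations giving 20–80% inhibition. At least 3 separate experiments averaged.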

[2] = target: Vitamin K-dependent protein C (Homo sapiens) (UniProt P04070); assay: Tested for inhibition of activated protein C
Procedure, shortened: (§1)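 Apparent association constant from inhibition of chromogenic substrate hydrolysis read at 405 nm, using a single substrate concentration suited to each protease. Inhibitor dilutions done in triplicate at four to eight concentrations; Kass computed from free and bound enzyme at 20–80% inhibition. Mean of at least 3 separate experiments.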

[3] = target: Prothrombin (Homo sapiens) (UniProt P00734); assay: Tested for inhibition of thrombin.; procedure, shortened: as §1
[4] = target: Tissue-type plasminogen activator (Homo sapiens) (UniProt P00750); assay: Tested for inhibition of Tissue type plasminogen activator; procedure, shortened: as §1
[5] = target: Urokinase-type plasminogen activator (Homo sapiens) (UniProt P00749); assay: Tested for inhibition of Urokinase-type plasminogen activator; procedure, shortened: as §1
Trypsin II (Bos taurus) = target: T1, Trypsin II (Bos taurus) (UniProt Q29463); assay: Tested for inhibition of trypsin; procedure, shortened: as §1
T1 sequence (whole entry): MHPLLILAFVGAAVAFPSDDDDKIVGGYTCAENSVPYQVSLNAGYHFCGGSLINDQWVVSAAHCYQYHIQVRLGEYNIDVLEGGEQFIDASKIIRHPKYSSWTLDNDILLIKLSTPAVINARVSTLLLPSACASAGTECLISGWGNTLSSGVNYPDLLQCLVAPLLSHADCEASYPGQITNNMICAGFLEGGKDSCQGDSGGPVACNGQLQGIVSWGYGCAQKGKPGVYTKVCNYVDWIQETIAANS

[6] = Selectivity as the ratio of Kass value towards fXa to that of UK.
Procedure, shortened: (§2)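 Ratio of fXa Kass to Kass for the second protease. Each Kass is an apparent association constant from chromogenic substrate hydrolysis kinetics at 405 nm, run at one substrate concentration per protease, in triplicate at four to eight inhibitor concentrations. Each value is the mean of at least 3 separate experiments.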

[7] = target: Coagulation factor X (Homo sapiens) (UniProt P00742); assay: Selectivity as the ratio of Kass value towards fXa to that of aPC.; procedure, shortened: as §2
[8] = Selectivity as the ratio of Kass value towards fXa to that of tissue plasminogen activator.; procedure, shortened: as §2
[9] = target: Thrombin and coagulation factor X (Homo sapiens) (UniProt P00734+P00742); assay: Selectivity as the ratio of Kass value towards fXa to that of thrombin.; type: protein assay; procedure, shortened: as §2
[10] = Selectivity as the ratio of Kass value towards fXa to that of trypsin.; procedure, shortened: as §2
[11] = target: Plasminogen (Homo sapiens) (UniProt P00747); assay: Tested for inhibition of plasmin
[12] = test system: Plasminogen and coagulation factor X (Homo sapiens); assay: Selectivity as the ratio of Kass value towards fXa to that of plasmin.
[13] = Compound required to double the time to clot formation in reconstituted human plasma, using activated partial thromboplastin time (APTT); type: functional
Procedure, shortened: (§3)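 Reconstituted human plasma; clotting by activated partial thromboplastin time or prothrombin time. Value is the inhibitor concentration that doubles clotting time.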

Homo sapiens = organism: Homo sapiens; assay: Compound required to double the time to clot formation in reconstituted human plasma, using the prothromboplastin time (PT); type: functional; procedure, shortened: as §3

Sequence of Thrombin and coagulation factor X (Homo sapiens) (P00742 whole entry, looked up, other chains not shown): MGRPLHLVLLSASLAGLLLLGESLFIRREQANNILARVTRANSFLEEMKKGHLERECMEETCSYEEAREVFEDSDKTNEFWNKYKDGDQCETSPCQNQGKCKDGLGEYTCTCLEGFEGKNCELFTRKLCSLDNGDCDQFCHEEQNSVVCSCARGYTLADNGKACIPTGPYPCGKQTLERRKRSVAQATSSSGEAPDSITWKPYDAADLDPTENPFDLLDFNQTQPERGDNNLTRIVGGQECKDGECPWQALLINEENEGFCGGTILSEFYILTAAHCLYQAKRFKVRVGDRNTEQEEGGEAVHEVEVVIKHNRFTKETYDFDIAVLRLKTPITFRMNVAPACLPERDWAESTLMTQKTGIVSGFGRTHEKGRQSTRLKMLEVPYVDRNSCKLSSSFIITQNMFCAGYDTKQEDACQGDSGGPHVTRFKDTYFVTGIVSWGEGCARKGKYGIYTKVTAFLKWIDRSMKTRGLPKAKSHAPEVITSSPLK
Sequence of Vitamin K-dependent protein C (Homo sapiens) (P04070 43-197 limits assumed): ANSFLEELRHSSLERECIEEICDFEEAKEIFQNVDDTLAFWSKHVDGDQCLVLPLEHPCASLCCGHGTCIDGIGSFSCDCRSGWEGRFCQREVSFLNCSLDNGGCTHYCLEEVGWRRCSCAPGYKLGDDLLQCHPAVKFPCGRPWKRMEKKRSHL
Sequence of Vitamin K-dependent protein C (Homo sapiens) (P04070 212-461 limits assumed): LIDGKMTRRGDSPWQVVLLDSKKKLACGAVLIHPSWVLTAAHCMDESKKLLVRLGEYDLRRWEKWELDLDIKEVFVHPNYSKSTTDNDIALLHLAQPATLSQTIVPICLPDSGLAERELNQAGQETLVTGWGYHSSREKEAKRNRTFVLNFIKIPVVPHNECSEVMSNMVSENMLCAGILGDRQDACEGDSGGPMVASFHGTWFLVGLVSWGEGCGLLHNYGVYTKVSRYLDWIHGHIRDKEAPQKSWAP
Sequence of Coagulation factor X (Homo sapiens) (P00742 41-179 limits assumed): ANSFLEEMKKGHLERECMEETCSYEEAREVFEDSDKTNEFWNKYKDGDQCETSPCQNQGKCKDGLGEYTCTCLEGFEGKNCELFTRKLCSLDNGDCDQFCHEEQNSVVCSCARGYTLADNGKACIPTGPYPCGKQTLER
Sequence of Coagulation factor X (Homo sapiens) (P00742 235-488 limits assumed): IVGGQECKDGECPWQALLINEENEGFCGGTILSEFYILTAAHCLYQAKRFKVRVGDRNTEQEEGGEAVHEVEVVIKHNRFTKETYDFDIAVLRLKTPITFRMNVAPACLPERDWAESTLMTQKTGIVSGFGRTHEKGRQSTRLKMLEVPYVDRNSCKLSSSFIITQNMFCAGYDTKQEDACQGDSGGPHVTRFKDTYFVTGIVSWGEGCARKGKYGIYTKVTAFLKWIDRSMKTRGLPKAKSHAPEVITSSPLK
Sequence of Plasminogen (Homo sapiens) (P00747 whole entry, looked up): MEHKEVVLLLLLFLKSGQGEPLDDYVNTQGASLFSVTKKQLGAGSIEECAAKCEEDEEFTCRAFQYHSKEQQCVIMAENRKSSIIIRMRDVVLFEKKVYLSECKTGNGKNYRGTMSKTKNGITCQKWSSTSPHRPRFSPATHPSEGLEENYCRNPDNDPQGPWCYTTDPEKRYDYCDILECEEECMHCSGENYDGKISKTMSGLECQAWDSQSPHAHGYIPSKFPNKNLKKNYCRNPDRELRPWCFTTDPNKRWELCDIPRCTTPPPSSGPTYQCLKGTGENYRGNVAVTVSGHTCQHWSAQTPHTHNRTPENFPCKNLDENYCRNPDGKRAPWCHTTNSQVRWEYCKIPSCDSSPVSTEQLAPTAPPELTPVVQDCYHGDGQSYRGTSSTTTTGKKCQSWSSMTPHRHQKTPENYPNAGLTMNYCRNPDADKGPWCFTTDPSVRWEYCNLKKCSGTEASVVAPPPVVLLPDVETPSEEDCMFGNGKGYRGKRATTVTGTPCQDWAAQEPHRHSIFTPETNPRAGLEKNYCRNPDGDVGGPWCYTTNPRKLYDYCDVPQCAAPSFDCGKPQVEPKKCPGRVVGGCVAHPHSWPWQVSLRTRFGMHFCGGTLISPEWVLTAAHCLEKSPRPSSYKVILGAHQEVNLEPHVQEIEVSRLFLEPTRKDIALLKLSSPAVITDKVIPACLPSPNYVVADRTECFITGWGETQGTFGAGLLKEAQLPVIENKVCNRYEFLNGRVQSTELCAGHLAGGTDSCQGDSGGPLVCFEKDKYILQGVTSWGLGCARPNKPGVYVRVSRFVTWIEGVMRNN
Sequence of Tissue-type plasminogen activator (Homo sapiens) (P00750 36-562 limits assumed): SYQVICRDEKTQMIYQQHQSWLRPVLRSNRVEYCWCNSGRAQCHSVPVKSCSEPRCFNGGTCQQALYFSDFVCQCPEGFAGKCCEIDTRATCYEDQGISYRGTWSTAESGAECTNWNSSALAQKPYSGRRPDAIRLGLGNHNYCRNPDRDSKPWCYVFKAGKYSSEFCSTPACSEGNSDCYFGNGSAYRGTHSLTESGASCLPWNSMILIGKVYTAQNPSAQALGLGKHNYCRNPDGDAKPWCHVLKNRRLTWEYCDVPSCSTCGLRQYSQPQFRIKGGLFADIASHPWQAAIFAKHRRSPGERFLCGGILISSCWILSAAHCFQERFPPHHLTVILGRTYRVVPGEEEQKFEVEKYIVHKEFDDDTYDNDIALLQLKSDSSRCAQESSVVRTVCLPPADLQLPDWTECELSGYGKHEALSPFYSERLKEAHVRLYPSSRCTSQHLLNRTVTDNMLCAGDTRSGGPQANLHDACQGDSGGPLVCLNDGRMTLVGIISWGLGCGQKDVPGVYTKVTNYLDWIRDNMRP

Compound: CC(C)(C)c1ccc(C(=O)Nc2ccsc2C(=O)Nc2cccc(C(=N)N)c2)cc1
- K ass [1]: 1.2e+07 l M-1

Compound: CC(C)c1ccc(C(=O)Nc2cc(OCC(=O)O)ccc2NC(=O)c2cccc(C(=N)N)c2)cc1
- K ass [2]: 14000 l M-1
- K ass [1]: 3.4e+08 l M-1
- K ass [3]: 800000 l M-1
- K ass [4]: 7000 l M-1
- K ass [5]: 1000 l M-1
- K ass (Trypsin II (Bos taurus)): 2.5e+06 l M-1
- Ratio [6]: 340000
- Ratio [7]: 24000
- Ratio [8]: 49000
- Ratio [9]: 430
- Ratio [10]: 140
- K ass [11]: 39000 l M-1
- Ratio [12]: 8700

Compound: CCOC(=O)COc1ccc(NC(=O)c2cccc(C(=N)N)c2)c(NC(=O)c2ccc(C(C)C)cc2)c1
- K ass [1]: 1.6e+08 l M-1

Compound: CC(C)c1ccc(C(=O)Nc2cc(O)ccc2NC(=O)c2cccc(C(=N)N)c2)cc1
- K ass [1]: 2.3e+08 l M-1

Compound: CC(C)(C)c1ccc(C(=O)Nc2cc(C(=O)O)ccc2NC(=O)c2cccc(C(=N)N)c2)cc1
- K ass [2]: 13000 l M-1
- K ass [3]: 650000 l M-1
- K ass [4]: 4000 l M-1
- K ass [5]: 1000 l M-1
- Activity [13]: 0.72 µM
- Activity (Homo sapiens): 0.83 µM
- K ass (Trypsin II (Bos taurus)): 1.2e+07 l M-1
- Ratio [6]: 470000
- Ratio [7]: 36000
- Ratio [8]: 120000
- Ratio [9]: 720
- Ratio [10]: 390
- K ass [11]: 73000 l M-1
- Ratio [12]: 6400

Compound: CC(C)(C)c1ccc(C(=O)Nc2ccccc2NC(=O)C2CCCN(C(=N)N)C2)cc1 (stereo not drawn)
- K ass [1]: 1.2e+07 l M-1

Compound: CC(C)(C)c1ccc(C(=O)Nc2ccc(C(=O)O)cc2NC(=O)c2cccc(C(=N)N)c2)cc1
- K ass [1]: 5.4e+07 l M-1

Compound: CC(C)(C)c1ccc(C(=O)Nc2ccccc2C(=O)Nc2cccc(C(=N)N)c2)cc1
- K ass [1]: 3.5e+06 l M-1

Continued, in another order:

- K ass [1]: 1.8e+08 l M-1
Compound: CC(C)c1ccc(C(=O)Nc2ccccc2NC(=O)c2cccc(C(=N)N)c2)cc1

- K ass [2]: 2000 l M-1
- K ass [1]: 2.5e+08 l M-1
- K ass [3]: 3e+06 l M-1
- K ass [4]: 11000 l M-1
- K ass (Trypsin II (Bos taurus)): 340000 l M-1
- Ratio [6]: > 250000
- Ratio [7]: 13000
- Ratio [8]: 23000
- Ratio [9]: 83
- Ratio [10]: 740
- K ass [11]: 6000 l M-1
- Ratio [12]: 42000
Compound: CC(C)(C)c1ccc(C(=O)Nc2ccccc2NC(=O)c2cccc(C(=N)N)c2)cc1
- Activity [13]: 0.67 µM
- Activity (Homo sapiens): 0.96 µM

- K ass [1]: 270000 l M-1
Compound: COc1ccc(C(=O)Nc2ccc(C(=N)N)cc2NC(=O)c2ccc(OC)cc2)cc1

- K ass [2]: 15000 l M-1
- K ass [1]: 1.4e+07 l M-1
- K ass [3]: 270000 l M-1
- K ass [4]: 20000 l M-1
- K ass [5]: 1000 l M-1
- K ass (Trypsin II (Bos taurus)): 600000 l M-1
- Ratio [6]: 15000
- Ratio [7]: 1000
- Ratio [8]: 750
- Ratio [9]: 56
- Ratio [10]: 25
- K ass [11]: 20000 l M-1
- Ratio [12]: 750
Compound: COc1ccc(C(=O)Nc2ccccc2NC(=O)c2cccc(C(=N)N)c2)cc1
- Activity [13]: 2 µM
- Activity (Homo sapiens): 1.5 µM

- K ass [1]: 5.7e+06 l M-1
Compound: COc1ccc(C(=O)Nc2ccccc2NC(=O)c2ccc(C(=N)N)cc2)cc1

- K ass [1]: 1.7e+06 l M-1
Compound: COc1ccc(NC(=O)c2ccccc2NC(=O)c2cccc(C(=N)N)c2)cc1

- K ass [1]: 1e+06 l M-1
Compound: COc1ccc(C(=O)Nc2ccccc2NC(=O)C2CCCN(C(=N)N)C2)cc1 (stereo not drawn)

- K ass [1]: 2.9e+07 l M-1
Compound: CCOc1ccc(C(=O)Nc2ccccc2NC(=O)c2cccc(C(=N)N)c2)cc1
